This sample holds only a part of the variants without activity.
B1: tRNA (parent)
chain: GUUCCGUUGGCGUAAUGGUAACGCGUCUCCCUCCUAAGGAGAAGACUGCGGGUUCGAGUCCCGUACGGAACG

Variants of: B1
Assay: yeast fitness relative to wild type (ratio to wild type); higher = fitter; tRNA-Arg(CCU), competitive growth, 37 C, YPD
How it was run: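 Variants of the tRNA-Arg(CCU) gene, chemically synthesised with a 3% per-site mutation rate at 69 sites, were placed at the native genomic locus in Saccharomyces cerevisiae. The pooled strains were competed in YPD at 37°C for 24 hours in six parallel replicates. Gene amplicons from the start population and from each end population were read by 100-nucleotide paired-end sequencing. Darwinian fitness relative to wild type came from changes in genotype frequencies; genotypes needed ≥ 100 starting reads, and estimates < 0.5 were set to 0.5.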

Variant	yeast fitness
GUUCGGUUGCCGUAAUGGUAACGCGUCUCCCUCCGAAGGAGAAGACUGCAGGUUUGAGUCCCGUACGGCACG	0.607
GUUCGGUUGGCGUAAUCGUAACGCAUCUCCCUCCUAAGGCGAAGACUGCGGGUUCGAGACCCGUACGGAACG	0.54
GUUCGGUUGGCGUAAUGGUAACGCAUCUCCCUCCUAAGGAGAAGACUGCGGGUUCGAGUCCCGUACGGUACG	0.75
GUUCGGUUGGCGUAAUGGUAACGCGUCUCCCUCCUAAGAAGAAGACUGUGGGUUCGAGUCCCGUACGGAACG	0.524
GUUCGGUUGGCGUAAUGGUAACCCGUCUCCCUUCUAAGAAGACGACUGCGGGUUCGAGUCCCGUACGGAACG	≤ 0.5
GUUCGGUUGGCCUAAUGAUAACGUGUCUUCCUCCUGAGGAGAAGACUGCGGGUUCGAGUCCCGUACGGCACG	≤ 0.5
GUUCGGUUGGCGUAAUGGUAACGCAUCUCCCUCCUAAGGAGAAGACUGCGGGUUCGAGUCGCGUACGGAACG	0.564
GUUCGGUUGGCGUAAUGGUAACACGUCUCCCUCCUAAGGAGAAGACUGCGGGUUCGAGUUCGGUACGGAACG	≤ 0.5
GUUCGGUUGGCGUAAUGGUAACGCAUCUCCCUCCUAAGGAGAAGACUACGGGUUCGAGUCCCGUACGGAACG	0.724
GUUCGGUUGGCGUAAUAGUCACGCGUCUCCCUCCUAAGGAGAAGACUGGGGGUUCGAGUCCCGUACGGCACG	≤ 0.5
GUUCGGUUGCCGGAAUGGUAACGCGUCUCCCUCCUACGGAGAAGACUGCGGGUUCAAGUCCCGUUCGGAACG	0.64
GUUCGGUUGGCAUAAUGGUAAAGCGCCUCCCUGCUAAGGAGAAGACUGCGGGUUCGAGUCCCGAACCGAACG	≤ 0.5
GUUCGGUUGGCGUAAUGGUAACGCGUCUCCCUCCUAAGAAGAAGACUGCGGGUUCGAGUCCCGUACGGAACG	0.725
GUUCGGUUGGCGUAAUCGUAACGCAUCUCCCUCCUAAGGAGAAGACUGCGGGUUCGAGUCCCGUACGGAGCG	≤ 0.5
GUUCGGUUGGCGUAAUAGUAACGCGUCUCCCUCCUAAGGAGAAGAGUGCGGGUUCGAGUCCCGUACGGAACG	0.538
GUUCGGUUGACGUAAUGGUAAUGCGUCUCCCUCCUACGGAGAAGACUGCGGGUUCAAGUCCCGUACGGAACG	≤ 0.5
GUUCGGUUGGCGUAAUGGUAACGCGUCUCCCUCCUAAGGAGAAGACUCCGGGUUCGAGUCCCGUACGGUACG	0.587
GUUCGGUUGGCGUAAUCGUAACGCGUCUCCCUCCUAAGGAGAAGGUUGCGGGUUCGAGUCCCGUACGGAACG	≤ 0.5
GUUCGGUUGGCGUAAUGGUAACGCGUCUCCCUCCUAAGAAGAAGACUGGGGGUUUGUGUCCCGUACGGAACG	≤ 0.5
GUUCGGUUGGCGUAAUGGUAACGCGUCUCCCUCCUAAGGAGAACACUGCGGGUUAGAGUCCCGUACGGAACG	≤ 0.5
GUUCGGUUGCCGUAAUGGUAACGCGUCUCCCUCCUAAGGAGAAGACUGCGGAUACGAGUGCCGUACGGAACG	0.629
GUUCGGUUGAGGUAAGGGUAACGCGUCUCCCUGCUAAGGAGAAGACUGCGGGUUCGAGUCCCGUAUGGAACG	≤ 0.5
GUUCGGUUGGCGUAAUGGUAACGCGUCUCCCUCCUAAGGAGAACACUGUGGGUUCGAGGCCCGUACGGAACG	≤ 0.5
GUUCGGUUGGCGUAAUGAUAAUGCGUCUCCCUCCUAAGGAGAAGACUGCGGGUUCGAGUCCCGUACGGAACG	≤ 0.5
GUUCGGUUGGCGUAAUGGUAACGCGUCUCCCUCCUAAGGAGAAGACUCUGGGUGUGAGUCCCGUAAGGAACG	0.604

Variant	yeast fitness
GUUCGGUUGGCGUAAUGGUAACGCGUCUCCCUCCUAAGGAGAAGACUGCAGGUUCGAGUCCCGUACGGAACG	0.835
GUUCGGUUGGCGUAAUGGUAACGCGUCUCCCUCCUAAGGAGAAGACUGCCGGUUCGAGUCCCGUACGGAACG	0.701
GUUCGGUUGGCGUAAUGGUAACGCGUCUCCCUCCUAAGGAGAAGACUAUGGGUUCGAGUCCCGUACGGAACG	0.933
GUUCGGUUGGCGUAAUGGUAACACGUCUCCCCCCUAAGGAGAAGACUGCGGGUUCGAGUCACGUACGGAACG	≤ 0.5
GUUCGGUUGGCGUAAUCGUAACGCGUCUCCCUCCUAAGGAGAAGACUGCAGGUUCGAGUCCCGUUCGGAACG	≤ 0.5
GUUCGGUUGACGUAAUGGUAACGCGUCUCCCUCCUAAGGAGGAGACUGCGGGUUUGAGUCCCGUACGGACCG	≤ 0.5
GUUCGGUUGGCGUAAUGGUAACGCAUCUCCCUCCUAAGGAGAAGACUGCGGGUUCGAGUCCCGUACGGACCG	0.758
GUUCGGUUGGCGUAAUGGUAACGCGUCUCCCUCCUAAGGAGAAGACUGCGCGUUCGAGUCCCGUACGGAACG	0.761
GUUCGGUUGGCGUAAUGGUAACGCGUCUCCCUCCUAAGGAGAAGACUGCGAGUUCGAGUCCCGUACGGAACG	0.78
GUUCGGUUGGCGUAAUAGUAACGCGUCUCCCUUCUACGGAGAAGACUGCGGGUUCGAGUCCCGUCCGGAACG	≤ 0.5
GUUCGGUUGGCGUAAUGGUAACGCGUCUCCCUCCUAAAGAGAAGACUGCGGGUUCGAGUCCCGUACGGUACG	0.559
GUUCGGUUGGCGUAAUAGUCACGCGUCUCCCUCCUAAGGAGAAGACUGGGGGUUCGAGUCCCGUACGGAACG	0.551
GUUCGGUUGGCCUAAUGGUAACGCGUCUCCCUCCUAAGGAGAAGACUGUGGGUUCGAGUCCCGUACGGAACG	0.584
GUUCGGUUGGCGUAAUGGUAACGCGUCUCCCUCCUAAGGAGAAGACUGCGCGUUCGUGUUCCGUACGGAACG	≤ 0.5
GUUCGGUUGGCCUAAUGGUAACGCGUCUCCCUCCUAAGGAGAAGACUGUGGGUUCGAGUCCCGUCCGGAACG	0.726
GUUCGGUUGACGUAAUGGUAACGCGUCUCCCUUCUAAGGAGAAGACUGCGGGUUCGAGUCCCGUCCGCAACG	0.55
GUUCGGUUGGCGUAAUGGUAACCCGUCUCCGUCCUAAGGAGAAGACUGCGGGUUCGAGUACCGUACGGAUCG	≤ 0.5
GUUCGGUUGGCGUAAUCGUAACGCGUCUCCCUCCUAAGGAGAAGACUGCGGGUUUGAGUCCCGUACGGAACG	≤ 0.5
GUUCGGUUGGCGUAAUGGUAACGCGUCUCCCUCCUAAGGACAAGACUGCGGGUUCGAGUCUCGUACGGAACG	≤ 0.5
GUUCGGUUGGCGUAAUGGUAACGCGUCUCCCUCCUAAGGAGAAGACUGCAGGUUCGAGUCCCGUGCGGAACG	0.587
GUUCGGUUGGCGUAAUAGUCACGCGUCUCCCUCCUAAGGAGAAGACUGCGGGUUCGAGUCCCGUACGGAACG	≤ 0.5
GUUCGGUUGGCGUAAUGGUAACGCGUCUCCCUCCUAAAGAGAAGACUGCGGGUUCGAGUCCCGUACGGAACG	0.729
GUUCGGUUGGCGUAAUAGUCACGCGUCUCCCUCCUAAAGAGAAGACUGCGGGUUCGACUCCCGUAUGGAACG	≤ 0.5
GUUCGGUUGGCGUAAUGGUAACGCGUCUCCCUCCUAAGGAGAAGACUGCGAGUUCGAGUCCCGUACGAAACG	≤ 0.5
GUUCGGUUGGCGUAAUCGUAACGCGUCUCCCUCCUAAGGAGAAGACUGCGGGUUCGAGUCCCAUGCGGAACG	≤ 0.5

Variant	yeast fitness
GUUCGGUUGGCGUAAUGGUAACGCGUCUCCCUCCUAAGGAGAAAACUGCGGGUUCGAGUCCCGUACGGUACG	0.646
GUUCGGUUGGCGUAAUGGUAACGCCUCUCCCUCCUAAGGAGAAAACUGCGGGUUCGAGUCCCGUACGGAACG	≤ 0.5
GUUCGGUUGGCCUAAUGGUAACGCGUCUCCCUCCUAAGGAGAAGCUUGCGGGUUUGAGUCCUGUACGGAACG	≤ 0.5
GUUCGGUUGGCGUAAUGGUAACCCGUCUCCCUCCUAAGGAGAAGACUGCGGGUUCGAGUCCCGUACGGAACG	0.695
GUUCGGUUGGCGUAAUCGUAACGCGUCUCCCUCCUAAGGAGAUGACUGCGGGUUCGAGUCCCGUACGGCACG	0.596
GUUCGGUUGGCCUAAUGGUAACGAGUCUCCCUGCUAAGGAGAAGACUGGGGGUUCGAGUCCCGUGCGGAACG	0.573
GUUCGGUUGGCGUAAUGGUAACGCCUCUCCCUCCUAAGGAGAAGACUGUGGGUUCGAGUCCCGUACGGAACG	0.689
GUUCGGUUGCCGUAAUGGUAACGCGUCUCCCUCCUAAGGAGAUGACUGCGGGUCCGAGUCCCGUACGGAACG	≤ 0.5
GUUCGGUUGGCGUAAUGGUAACGCGUCUCCCUCCUAAGAAGAAGACUGCGGAUUCGAGUCCCGUACGGAGCG	≤ 0.5
GUUCGGUUGGCGUAAUGGUAACGCGUCUCCCUCCUAAGGACAAGUCUGCGGGUUCGAGUCCCGUACGGAACG	0.583
GUUCGGUUGGCAUAAUGGUAACGCGUCUCCCUCCUAAGGAGAAGACUGGGGGUUCGAGUCCCGUACGCAACG	≤ 0.5
GUUCGGUUGGCGUAAUGGUAACACGUCUCCCUCCUAAGGAGAUGACUGCGGGUUCGAGUCCCGUGCGAAACG	≤ 0.5
GUUCGGUUGGCGUAAUGGUAACGCCUCUCCCUCCUAAGGAGAAGAGUGCGGGUUCGAGUCCCGGACGGAACG	≤ 0.5
GUUCGGUUGGCAUAAUGGUAACGCGUCUCCCUCCUAAGGAGAAGACUGCGGGUUCGAGUCCCGUACGGAACG	0.932
GUUCGGUUGGCAUAAUGGUAACGCGUCACCCUCCUAAGGAGAAGACUGCGGGUUCGAGUCCCGUGCGGAACG	0.703
GUUCGGUUGGCGUAAUGGUAACCCGUCUCCCUCCUCAGGAGAAGACUGCGGGUUCGAGUCCCGUACGGAACG	≤ 0.5
GUUCGGUUGGCGUAAUGGUAACGCGUCUCCCUCCUAAGAAGAAGACUGCGGGUUCGAGUCCCGUACGGAGCG	0.617
GUUCGGUUGGCGUAAUGCUAACGCGCCACCCUCCUAAGGAGAAGACUGCGGGUUCGAGUCCCGUACGGAACG	≤ 0.5
GUUCGGUUGCCGUAAUGGUAACGCGUCUACCUCCUAAGGAGAAGACUGCGGGUUCGAGUCCCGUACGGAACG	≤ 0.5
GUUCGGUUGGCGUAAUGGUAACGCAUCUCCCUCCUAAGGAGAAGACUACGGGUUCGAGUCGCGUACGGAACG	≤ 0.5
GUUCGGUUGGCGUAAUGGUAACGCGUCUCCCUCCUAAGGAGAAGACUACGGGUUCGAGUCCGGUACGGUACG	0.768
GUUCGGUUGGCGUAAUGAUAACGCGUCUCCCUCCUAAGGAGAAGACUGCGGGUUAGAGUCCCGUACGGAACG	≤ 0.5
GUUCGGUUGGCGUAAUGGUAACGCAUCUCCCUCCUAAGGAGCAGACUGCGGGUUCGAGUCCCGUACGAAACG	≤ 0.5
GUUCGGUUGGCGUAAUAGUAACGCGUCUCCCUCCUAAGGAGAAGACUGCGGGUUCGAGUCCAGUACGGAACG	≤ 0.5
GUUCGGUUGGCGUAAUGGUAACGCGUCUCCCUCCUAAGGAGAAAACUGCGGGUUGGAGUCCCGUACGGAACG	0.527

— the RNAGym collection of RNA variant scans (doi:10.1126/science.aae0568)
